# Measured values as given in ChEMBL document CHEMBL1121399, “Synthesis of 5-[(methylthio)methyl]-2'-deoxyuridine, the corresponding sulfoxide and sulfone, and their 5'-phosphates: antiviral effects and thymidylate synthetase inhibition” (1980).
# Legend:
# Assay type in all cases: functional
# [1] = species on record: Oryctolagus cuniculus; assay: Tested for its antimetabolic activity by measuring the concentration required for [2-14C]- Urd incorporation into host cell DNA by 50%; details: read-out: ID50 (the source's name)
# In short: (§1)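 Primary rabbit kidney (PRK) cell cultures; incorporation of [methyl-3H]thymidine or [2-14C]2'-deoxyuridine into host cell DNA measured in presence of compound; value is concentration (µg/mL) reducing label incorporation by 50%; concentrations up to 400 µg/mL.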
# [2] = species on record: Oryctolagus cuniculus; assay: Tested for its antimetabolic activity by measuring the concentration required for [Me-3H] dThd incorporation into host cell DNA by 50%; details: read-out: ID50 (the source's name); in short: as §1
# [3] = species on record: Oryctolagus cuniculus; assay: Tested for its antiviral activity in primary rabbit kidney (PRK) cell cultures inoculated with herpes simplex type 1 virus; range 4-10
# In short: (§2)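 Primary rabbit kidney (PRK) cell cultures infected with HSV; inhibition of virus-induced cytopathogenicity scored; ID50 (µg/mL) is concentration reducing cytopathogenicity by 50%; means over three HSV-1 strains (KOS, F, McIntyre) or three HSV-2 strains (Lyons, 196, G), range across strains shown; top concentration 400 µg/mL.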
# [4] = species on record: Oryctolagus cuniculus; assay: Tested for its antiviral activity in primary rabbit kidney (PRK) cell cultures inoculated with herpes simplex type 2 virus; in short: as §2
# [5] = species on record: Oryctolagus cuniculus; assay: Tested for its antiviral activity in primary rabbit kidney (PRK) cell cultures inoculated with vaccinia virus
# [6] = species on record: Oryctolagus cuniculus; assay: Tested for its antiviral activity in primary rabbit kidney (PRK) cell cultures inoculated with herpes simplex type 1 virus; in short: as §2
# [7] = species on record: Oryctolagus cuniculus; assay: Tested for its antiviral activity in primary rabbit kidney (PRK) cell cultures inoculated with herpes simplex type 2 virus; range 0.2-0.4; in short: as §2
Compound,IC50 [1] [µg/mL],IC50 [2] [µg/mL],ID50 [3] [µg/mL],ID50 [4] [µg/mL],ID50 [5] [µg/mL],ID50 [6] [µg/mL],ID50 [7] [µg/mL]
CSCc1cn([C@H]2C[C@H](O)[C@@H](CO)O2)c(=O)[nH]c1=O,> 400,100,6,4,200,,
C[S+]([O-])Cc1cn([C@H]2C[C@H](O)[C@@H](CO)O2)c(=O)[nH]c1=O (some centres not stated),,,,>400,,>400,
CS(=O)(=O)Cc1cn([C@H]2C[C@H](O)[C@@H](CO)O2)c(=O)[nH]c1=O,> 400,300,,>400,200,4,
O=c1[nH]c(=O)n([C@H]2C[C@H](O)[C@@H](CO)O2)cc1I [IDOXURIDINE],1.2,2.5,,,0.2,0.15,0.3
